Results pooled from the literature.
Compare with care: the assays were run in different laboratories.
ABL1 F317L: Tyrosine-protein kinase ABL1 (ABL1, Homo sapiens, UniProt P00519, F317L)
ABL1 E255K phosphorylated: Tyrosine-protein kinase ABL1, phosphorylated (ABL1, Homo sapiens, UniProt P00519, E255K)
ABL1: Tyrosine-protein kinase ABL1 (ABL1, Homo sapiens, UniProt P00519)

SMILES	target	observed	mode	technique	concentration	measurement	result
C=CC(=O)N1CCC([C@@H]2CCNc3c(C(N)=O)c(-c4ccc(Oc5ccccc5)cc4)nn32)CC1	Tyrosine-protein kinase ABL1, non-phosphorylated (ABL1, Homo sapiens, UniProt P00519, H396P)	enzyme activity	inhibitor	–	1 µM	inhibition	5%
COc1ccc2[nH]c3c4[nH]c5ccc(OC)cc5c4c4c(c3c2c1)C(=O)NC4=O	ABL1 F317L	binding	–	–	1 µM	remaining binding	84%
CC#CC(=O)N1CCC[C@H]1c1nc(-c2ccc(C(=O)Nc3ccccn3)cc2)c2c(N)nccn12	Tyrosine-protein kinase ABL1, non-phosphorylated (ABL1, Homo sapiens, UniProt P00519, F317I)	enzyme activity	inhibitor	–	1 µM	inhibition	25%
C[C@H]1CC[C@H](n2c3cnccc3c3cnc(Nc4ccc5c(n4)CCN(C(=O)CO)C5)nc32)CC1	ABL1 E255K phosphorylated	binding	–	competition with immobilised ligand	1 µM	remaining binding	77%
N#Cc1ccc(NC(=O)Nc2ccccc2)cc1	ABL1 E255K phosphorylated	cell-free assay	–	competition with immobilised ligand	25 µM	remaining binding	92%
COc1ccc2oc(-c3ccc4nc(N)oc4c3)c/c(=N\c3ccccc3NC(=O)CCN)c2c1	ABL1	binding	–	–	1 µM	remaining binding	102%
CO[C@@H]1[C@H](N(C)C(=O)c2ccccc2)C[C@H]2O[C@]1(C)n1c3ccccc3c3c4c(c5c6ccccc6n2c5c31)C(=O)NC4	Tyrosine-protein kinase ABL1, non-phosphorylated (ABL1, Homo sapiens, UniProt P00519, Q252H)	enzyme activity	inhibitor	–	1 µM	inhibition	0%
Cc1ccc(NC(=O)c2ccnc(C(F)(F)F)c2)cc1-c1cc(OCCO)nc(N2CCOCC2)c1	Tyrosine-protein kinase ABL1 (ABL1, Homo sapiens, UniProt P00519, M351T)	binding	–	–	1 µM	remaining binding	100%
C1=C/COCc2cc(ccc2OCCN2CCCC2)Nc2nccc(n2)-c2cccc(c2)COC/1	ABL1 F317L	binding	–	–	0.1 µM	remaining binding	58%
CN1CCN(C(=O)c2ccc(NC(=O)Nc3ccc(N(C)c4ccnc(Nc5ccc(CS(C)(=O)=O)cc5)n4)cc3)cc2)CC1	ABL1 E255K phosphorylated	binding	–	competition with immobilised ligand	1 µM	remaining binding	38%
[2H]c1cc(C)c(NC(=O)c2cnc(Nc3cc(N4CCCCC4)nc(C)n3)s2)c(Cl)c1	ABL1	enzyme activity	inhibitor	–	100 pM	inhibition	> 50%
CCCCC(=O)Nc1ccc(-c2ccc3ncn(CCC)c(=O)c3c2)cn1	Tyrosine-protein kinase ABL1, non-phosphorylated (ABL1, Homo sapiens, UniProt P00519)	binding	–	competition with immobilised ligand	0.5 µM	remaining binding	85%
